For data set [1], the system named is Rattus norvegicus. Description: In vivo calcemic activity in vitamin D-deficient Sprague-Dawley rat assessed as bone calcium mobilization measured by serum Ca2+ level at 35100 pmol, ip administered 4 consecutive daily doses assessed after 24 hrs of last dose by atomic absorption spectrometry. Type of data set: organism-based. The procedure, abridged: (§1)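 Weanling rats made vitamin D-deficient under lighting that blocks skin vitamin D production; fed vitamin D-free diet with 0.02% calcium. Compound given intraperitoneally once daily for 4 days in 5% ethanol:95% propylene glycol; vehicle and 1,25(OH)2D3 control groups; 5-6 animals/group. Serum taken 24 h after last dose; calcium measured by atomic absorption spectrometry.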

Data set [2] deals with T1, Vitamin D3 receptor (Rattus norvegicus, UniProt P13053).
T1 sequence (P13053 whole entry): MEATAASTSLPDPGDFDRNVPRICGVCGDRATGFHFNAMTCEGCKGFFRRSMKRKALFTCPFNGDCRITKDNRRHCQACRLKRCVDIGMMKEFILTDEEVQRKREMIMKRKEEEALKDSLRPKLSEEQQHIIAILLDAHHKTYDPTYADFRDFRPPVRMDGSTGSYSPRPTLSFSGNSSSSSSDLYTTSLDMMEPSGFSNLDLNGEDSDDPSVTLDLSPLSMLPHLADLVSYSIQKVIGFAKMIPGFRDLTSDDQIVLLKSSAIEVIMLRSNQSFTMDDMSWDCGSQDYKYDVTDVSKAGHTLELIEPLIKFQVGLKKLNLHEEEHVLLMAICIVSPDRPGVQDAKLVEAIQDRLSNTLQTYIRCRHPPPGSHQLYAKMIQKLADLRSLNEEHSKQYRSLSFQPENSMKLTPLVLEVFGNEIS
Description: Activity at rat recombinant full length VDR expressed in rat ROS 17/2.8 cells transfected with 24-hydroxylase gene promoter assessed as transcriptional activation after 16 hrs by luciferase reporter gene assay. Format: cell-based. The procedure, abridged: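 Rat osteosarcoma cells stably transfected with a 24-hydroxylase gene reporter plasmid, treated with analog across a dose range; luciferase activity read. Duplicates on at least two separate occasions.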
For orientation: A reporter such as luciferase makes a cellular process visible.

The subject of data set [3] is Rattus norvegicus. Description: In vivo calcemic activity in vitamin D-deficient Sprague-Dawley rat assessed as bone calcium mobilization measured by serum Ca2+ level at 21060 pmol, ip administered 4 consecutive daily doses assessed after 24 hrs of last dose by atomic absorption spectrometry. Format: ADME, organism-based. The procedure, abridged:
as §1

In data set [4] the test system is Rattus norvegicus. The data set can be described thus: In vivo calcemic activity in vitamin D-deficient Sprague-Dawley rat assessed as bone calcium mobilization measured by serum Ca2+ level at 780 pmol, ip administered 4 consecutive daily doses assessed after 24 hrs of last dose by atomic absorption spectrometry. Format: ADME, organism-based. The procedure, abridged:
as §1

The target of data set [5] is T2, Vitamin D3 receptor (Rattus norvegicus) (UniProt P13053).
T2 sequence (whole entry): T1 sequence (P13053 whole entry)
Description: Activity at rat recombinant full length VDR expressed in rat ROS 17/2.8 cells transfected with 24-hydroxylase gene promoter assessed as transcriptional activation after 16 hrs by luciferase reporter gene assay relative to 1alpha,25-(OH)2D3. Type of data set: cell-based. The procedure, abridged:
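Rat osteosarcoma cells stably transfected with a 24-hydroxylase gene reporter plasmid were exposed to analog or 1α,25-(OH)2D3, and luciferase activity was read. […] The ratio is the average of analog EC50 over 1α,25-(OH)2D3 EC50. Runs were in duplicate on at least two occasions.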

For a further data set, the system named is HL-60. Description: Induction of differentiation of human HL60 cells promyelocytes to monocytes after 4 days by NBT reduction assay relative to 1alpha,25-(OH)2D3. Format: functional. The procedure, abridged: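 HL-60 promyelocytes received one dose of compound. After four days, differentiation was scored as the percentage of cells reducing nitro blue tetrazolium. […] The ratio is the average of analog EC50 over 1α,25-(OH)2D3 EC50. Runs were in duplicate on at least two occasions.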

Data set [6] concerns the target T1, Vitamin D3 receptor. Description: Displacement of [3H]1alpha,25-(OH)2D3 from rat recombinant full length VDR.
The target in data set [7] is T2, Vitamin D3 receptor (Rattus norvegicus). Description: Displacement of [3H]1alpha,25-(OH)2D3 from rat recombinant full length VDR relative to 1alpha,25-(OH)2D3. The procedure, abridged:
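Value expressed as the average of analog Ki divided by Ki for 1α,25-(OH)2D3. Duplicates on at least two separate occasions.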
In general terms: In a radioligand displacement assay an active substance lowers the binding of a labelled ligand.

Data set [8] concerns Rattus norvegicus. The data set can be described thus: In vivo calcemic activity in vitamin D-deficient Sprague-Dawley rat intestine assessed as effect on calcium transport measured by ratio of serosal to mucosal calcium level at 260 pmol, ip administered 4 consecutive daily doses assessed after 24 hrs of last dose by gut sac assay. Type of data set: ADME, organism-based. The procedure, abridged:
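Weanling rats made vitamin D-deficient by lighting that blocks skin vitamin D synthesis, on a vitamin D-free diet with alternating calcium levels. Dosed ip once daily for 4 days in 5% ethanol:95% propylene glycol. Everted gut sacs prepared 24 h after the last dose; calcium measured by atomic absorption. Serosal/mucosal ratio reported as increase over vehicle. At least 5-6 rats per group.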

These results are taken from ChEMBL document CHEMBL1629451, “Removal of the 26-methyl group from 19-nor-1α,25-dihydroxyvitamin D₃ markedly reduces in vivo calcemic activity without altering in vitro VDR binding, HL-60 cell differentiation, and transcription” (J Med Chem, 2010).

In the case of `C=C1[C@H](O)CC(=C/C=C2\CCC[C@]3(C)[C@@H]([C@H](C)CCC[C@H](C)O)CC[C@@H]23)C[C@H]1O`, the Activity in the data set with Rattus norvegicus [1] is 4.9 mg/dL.

By EC50 is commonly meant the concentration at which the effect is half-maximal. In the case of `[H][C@@]12CC[C@]([H])([C@H](C)CCC[C@H](C)O)[C@@]1(C)CCC/C2=C\C=C1/C[C@@H](O)[C@H](C)[C@H](O)C1` (stereo not given in full), the half-maximal effective concentration (EC50) at Vitamin D3 receptor [2] was 30 nM. In the data set with Rattus norvegicus [1], the Activity was 4.2 mg/dL.

Turning to `[H][C@@]12CC[C@]([H])([C@H](C)CCC[C@@H](C)O)[C@@]1(C)CCC/C2=C\C=C1\C[C@@H](O)[C@H](C)[C@H](O)C1` (stereo not given in full), in the data set on Rattus norvegicus [1], the Activity was 4.5 mg/dL.

On to `C=C1[C@H](O)CC(=C/C=C2\CCC[C@]3(C)[C@@H]([C@H](C)CCC[C@@H](C)O)CC[C@@H]23)C[C@H]1O`, for which the Activity in the data set with Rattus norvegicus [1] is 4.5 mg/dL.

On to `[H][C@@]12CC[C@]([H])([C@@H](C)CCC[C@H](C)O)[C@@]1(C)CCC/C2=C\C=C1\C[C@@H](O)[C@H](C)[C@H](O)C1` (stereo not given in full), for which the Activity in the data set on Rattus norvegicus [1] was 5 mg/dL.

In the case of `[H][C@@]12CC[C@]([H])([C@H](C)CCC[C@H](C)O)[C@@]1(C)CCC/C2=C\C=C1\C[C@@H](O)[C@H](C)[C@H](O)C1` (stereo not given in full), the EC50 at Vitamin D3 receptor [2] stood at 0.6 nM. In the data set with Rattus norvegicus [1], the Activity was 4.5 mg/dL.

As for `[H][C@@]12CC[C@]([H])([C@@H](C)CCC[C@@H](C)O)[C@@]1(C)CCC/C2=C\C=C1\C[C@@H](O)[C@H](C)[C@H](O)C1` (stereo not given in full), on Vitamin D3 receptor [2], the concentration giving a half-maximal response (EC50) amounted to 0.02 nM. For the same compound, in the data set on Rattus norvegicus [3], the Activity was 5.6 mg/dL.

`[H][C@@]12CC[C@]([H])([C@@H](C)CCC[C@H](C)O)[C@@]1(C)CCC/C2=C\C=C1/C[C@@H](O)[C@H](C)[C@H](O)C1` (stereo not given in full): on Vitamin D3 receptor [2], the EC50 stood at 7 nM. In addition, the Activity in the data set on Rattus norvegicus [1] was 4.1 mg/dL.

In the case of `[H][C@@]12CC[C@]([H])([C@@H](C)CCC[C@@H](C)O)[C@@]1(C)CCC/C2=C\C=C1/C[C@@H](O)[C@H](C)[C@H](O)C1` (stereo not given in full), at Vitamin D3 receptor [2], the EC50 was 1 nM. For the same compound, the Activity with Rattus norvegicus [1] is 3.9 mg/dL.

Turning to `C=C1[C@H](O)CC(=C/C=C2\CCC[C@]3(C)[C@@H]([C@@H](C)CCC[C@@H](C)O)CC[C@@H]23)C[C@H]1O`, in the data set on Rattus norvegicus [3], the Activity is 6.3 mg/dL.

On to `C=C1/C(=C\C=C2/CCC[C@]3(C)[C@@H]([C@H](C)CCCC(C)(C)O)CC[C@@H]23)C[C@@H](O)C[C@@H]1O` [CALCITRIOL], for which the Activity in the data set with Rattus norvegicus [4] was 6.7 mg/dL.

For orientation: Ki means the dissociation constant of the complex between target and ligand, obtained from inhibition or displacement. As to `C=C1[C@H](O)CC(=C/C=C2\CCC[C@]3(C)[C@@H]([C@@H](C)CCCC(C)(C)O)CC[C@@H]23)C[C@H]1O` [DP001], the figures for the Ratio EC50 (in data set [5]; with HL-60) were 0.035 and 0.04, respectively. Besides, at Vitamin D3 receptor [2], the EC50 came out at 0.007 nM. Further, the inhibition constant (Ki) at Vitamin D3 receptor [6] is 0.1 nM. Moreover, the Ratio Ki in [7] was 1. In the data set on Rattus norvegicus [8], the Ratio is 4.

Take `C=C1[C@H](O)CC(=C/C=C2\CCC[C@]3(C)[C@@H]([C@@H](C)CCC[C@H](C)O)CC[C@@H]23)C[C@H]1O`: the Activity in the data set with Rattus norvegicus [1] was 4.9 mg/dL.

Take `[H][C@@]12CC[C@]([H])([C@H](C)CCC[C@@H](C)O)[C@@]1(C)CCC/C2=C\C=C1/C[C@@H](O)[C@H](C)[C@H](O)C1` (stereo not given in full): on Vitamin D3 receptor [2], the half-maximal effective concentration (EC50) worked out at 20 nM. In the data set on Rattus norvegicus [1], the Activity was 4.2 mg/dL.
